From ChEMBL document CHEMBL4513216, “Probing the Open Global Health Chemical Diversity Library for Multistage-Active Starting Points for Next-Generation Antimalarials” (ACS Infect Dis, 2020)

Experiment: Toxicity liver stage against HepG2, at 10uM
Type: cell-based
Design: test concentration 10 uM, cell line HepG2-A16-CD81EGFP
Details: human, HepG2-A16-CD81EGFP cells; read-out: INHIBITION
Procedure, shortened: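 Uninfected HepG2-A16-CD81EGFP cells, 3 × 10^3 per well, 1536-well, plated on prespotted compound at 10 μM final, parasite-free screening media added to match infected plates; puromycin 10 μM positive, DMSO 0.5% negative; run in parallel with 48 h PbLuc assay at 37 °C, 5% CO2; viability by CellTiter-Glo luminescence, normalized to controls.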

SMILES | cytotoxicity at 10 µM
Cc1oc(-c2cccc(F)c2F)nc1CN(CCO)C(C)C | -15.2%
Cc1ccccc1CN1CCC[C@H]1c1nc(-c2cncnc2N)no1 | -0.921%
COC[C@H]1CCC[C@H]1Nc1ncnc2c1CCNCC2 | -11.2%
CCOCc1cccc(S(=O)(=O)Nc2ncc(C)s2)c1 | 6.38%
CN1C(=O)C2(CCN(C(=O)c3ccccc3)CC2)c2cccc(F)c21 | 4.74%
CCn1cc(C(=O)N2CCCC3(CCC(=O)N(CCC(C)C)C3)C2)cn1 (centres undefined) | -1.19%
CC(=O)N1C[C@H]2CNC[C@@]2(C(=O)NCCCOc2cccnc2)C1 | -7.52%
CC1COCCN1C(=O)c1cnccn1 (centres undefined) | -4.36%
Cc1cccc(C)c1OC1CN(Cc2cnc(N3CCOCC3)nc2)C1 | 3.47%
Cc1cc(C(=O)Nc2cnn(CC(F)(F)F)c2)nc(N2CCOCC2)n1 | -2.02%
CN[C@@H](C)C(=O)N(Cc1cccc(C)c1)Cc1ccccc1OC | -39.5%
O=C(CCN1CCc2ccccc21)N1C[C@@H](O)[C@H](N2CCOCC2)C1 | 1.23%
CN(C)C(=O)c1cccc(CN2CCN(CC(O)C(C)(C)C)CC2)c1 (centres undefined) | 1.74%
O=C(c1cccnc1Oc1ccccc1)N1CCCn2ncnc21 | -13.7%
CN(CC(F)(F)F)C(=O)c1ccc(F)c(NS(C)(=O)=O)c1 | -2.05%
CN(C(=O)Nc1ccncc1)C1CCN(c2ccccc2)C1=O (centres undefined) | -10.1%
CC(C)Cc1cc(C(=O)N2CCCN(c3cccnn3)CC2)[nH]n1 | -10.5%
COc1ncccc1NC(=O)c1[nH]nc(C(C)C)c1Br | 17.1%
CCN(Cc1nccn1C)C(=O)c1ccc(NCC(C)C)nc1 | -2.2%
O=C(CN1C(=O)CCC1=O)NCC1(O)CCc2ccccc21 (centres undefined) | -15.7%
O=S(=O)(C1CC1)N1CCC2(COCc3cnc(NCC4CC4)nc32)C1 (centres undefined) | 6.38%
CCC[C@H]1CN(C2CCOCC2)C[C@@H]1NC(=O)CCn1ccnc1C | 5.78%

SMILES | cytotoxicity at 10 µM
O=C(Cc1cccs1)N1CCOC(c2cccc(O)c2)C1 (centres undefined) | 0.631%
CN1CCN(Cc2cn3c(n2)CN(C(=O)c2ccccn2)CC3)CC1 | -5.7%
COc1cccc(-n2nnc(C(=O)N3CCN(C)CC3C)c2C)c1 (centres undefined) | -4.05%
Cc1nccc(CNS(=O)(=O)N2CCCC2c2ccc(C)o2)n1 (centres undefined) | -5.88%
CN1CCN(C(=O)c2cncc(CC3CCCN(C)C3)c2)CC1 (centres undefined) | 7.87%
O=c1[nH]c(C2CCOC2)nc2ccc(Cl)cc12 (centres undefined) | -12%
C[C@@H]1CN(C2(C(=O)N3CCSCC3)Cc3ccccc3C2)C[C@H](C)O1 | 0.66%
CCOC1CC2(CCN(Cc3cnn(C)c3)CC2)c2ccc(C)cc21 (centres undefined) | 4.62%
Cn1cccc1C(=O)N1C[C@H]2CN(Cc3cccnc3)C[C@H]2C1 | 3.94%
Cc1cc(CN2CCN(C(=O)C3(C#N)CCCCC3)CC2)on1 | 4.81%
COCC(=O)N1CC[C@@H]2O[C@H](COCc3csc(C)n3)CC[C@@H]21 | -85.8%
CNS(=O)(=O)c1ccc(CNC(=O)N(C)CC(O)COC)cc1 (centres undefined) | -1.22%
O=C(C1CC1)N1CCC2(CCN2Cc2ccc(F)cc2)C1 (centres undefined) | 1.55%
Cc1ncc(CN(C)C)c(C2CCCN2c2ncccn2)n1 (centres undefined) | -0.6%
CC1CCC(NS(=O)(=O)CC(=O)NC2(C(N)=O)CCCC2)CC1 (centres undefined) | -4.12%
CC1N(C)C(=O)COC12CCN(Cc1ccsc1)CC2 (centres undefined) | -5.24%
c1ccc(Oc2nccnc2C2CCN(C3CCOCC3)CC2)cc1 | 4.38%
CN1CC(Oc2ccccc2)=NC(SCC(=O)Nc2ccccc2Cl)=N1 | -9.19%
CN(C)CCOCc1cncc2c1CCN(C(=O)C1CCOCC1)C2 | -1.87%
COCC(=O)N[C@@H]1CN(Cc2c[nH]nc2-c2cccs2)C[C@H]1O | 1.48%
CN1CCn2c(-c3cnn(C)c3)cnc2C12CCN(CC1CC1)CC2 | 7.55%
Cc1cc(C[C@@H]2CCC[C@H]2NCc2ccc(C(F)(F)F)cc2)on1 | -10.1%

SMILES | cytotoxicity at 10 µM
CCOc1ccc(Cl)c(C(=O)NC)n1 | -4.63%
COc1cccc(-c2noc(-c3ccc(N4CC(N)C4)nc3)n2)c1OC | -4.8%
O=C(c1ccc(-c2cnco2)cc1)N1CCC(Nc2cccnn2)CC1 | -0.692%
O=C(NC1COC2(CCN(Cc3cccs3)CC2)C1)c1ccccn1 (centres undefined) | -2.19%
CC(C)NC(=O)c1ccc2c(c1)nc1n2CCN(C(C)C)C1 | 3.54%
CC(C)(C)Cc1nnc(NCc2ccsc2)o1 | -5.36%
Cc1cnc(N2CCn3cc(CNC(=O)CC4CC4)nc3C2)nc1 | 12.3%
Cn1ncc(N2CCC(CNC3Cc4ccccc4C3)C2)cc1=O (centres undefined) | -6%
CC(=O)N1CC(=O)N(c2ccccc2)CC12CCN(CC1CC1)C2 (centres undefined) | 4.45%
COc1ccc(CC(=O)N2CCCCC2Cn2cccn2)cc1 (centres undefined) | -11.3%
CN(Cc1cccnc1)CC1CC12CCN(Cc1nccs1)CC2 (centres undefined) | 10.2%
Cc1cnn(CC2CN(c3nnc(C)c(C)c3C#N)CCO2)c1 (centres undefined) | -5.25%
CCOc1ccc(-c2cc(CCN)ccc2OC)cc1 | 1.63%
Cc1nc(NS(=O)(=O)c2cccc(F)c2C)no1 | 5.3%
CS(=O)(=O)NC1CCN(C(=O)c2ccc(F)cc2)CC1 | 2.3%
Cc1nc(C2CCCN(C(=O)c3ccc(OCC4CC4)nc3)C2)no1 (centres undefined) | -4.41%
CC(C)(C)C(=O)NCCC(=O)Nc1cc(C#N)cn1C(C)(C)C | 2.02%
CC(C)NC(=O)NC[C@H]1OC[C@@H](NCc2ccncc2)[C@@H]1O | -4.07%
CN(CC1CCCN(S(C)(=O)=O)C1)c1cnn(C)c1 (centres undefined) | 2.56%
Cc1nnc(CN(Cc2ccc(Cl)c(Cl)c2)C(C)C)o1 | 4.91%
Cc1cc(C)nc(N2CCCC(C)(c3[nH]ncc3C(=O)N(C)C)C2)n1 (centres undefined) | 7.42%
O=C(CS(=O)(=O)C1CCCC1)NC1CCCc2cc(OC(F)F)ccc21 (centres undefined) | 4.84%

SMILES | cytotoxicity at 10 µM
CC(=O)N1CCCC1c1nccnc1Nc1cccc(C)n1 (centres undefined) | 1.31%
Cc1nn(C)c(C)c1NC(=O)c1cccc(CN2CC[C@H](O)C2)c1 | 1.08%
Cc1cnn(CC2CCCCN2C(=O)c2c(C)noc2C)c1 (centres undefined) | -7.26%
Cc1[nH]ccc1C(=O)N1CCCC(c2nccn2Cc2cscn2)C1 (centres undefined) | -17.5%
CN(Cc1cccs1)c1cc(N2CCCC2CO)ncn1 (centres undefined) | 1.26%
Cc1ccc(C)c2c(O)cc(CNCC(N)=O)nc12 | -3.35%
O=C(O)c1ccnc(-c2ccnc(COc3ccccc3Cl)n2)c1 | -9.86%
CN1C(=O)CC(c2ccccc2)C12CCN(CCO)CC2 (centres undefined) | 6.47%
c1ccc(CN2CCc3ncnc(C4CC4)c3CC2)nc1 | -138%
CN(CCO)c1ncc(-c2ccc(NC(=O)[C@@H]3CCCCN3)cc2)cn1 | 0.609%
CC(C)c1nc(C2CCCN2CCS(=O)(=O)c2ccccc2)no1 (centres undefined) | -5.28%
CSCC1CCN(C(=O)c2ccccc2NCc2cccnc2)C1 (centres undefined) | -3.33%
Cc1nccn1Cc1nnc(C2CCCN(Cc3ccncc3)C2)n1C (centres undefined) | -1.63%
CC1=C(CCN2CC[C@@H](N3CCC(O)CC3)[C@H](O)C2)C(C)(C)CCC1 | -4.42%
CC(C)N1CCCC(CN(C)c2ccc(Cn3ccnc3)cn2)C1 (centres undefined) | -127%
O=S(=O)(CCCn1cncn1)Cc1cccc(F)c1 | 2.31%
c1cncc(N2CCO[C@H]3CN(CC4CCOC4)C[C@H]32)c1 (some centres undefined) | -95.7%
COC(=O)C(C)N(Cc1cc(C)on1)C1CC1 (centres undefined) | 0.91%
CC1CN(C(=O)CN(Cc2ccccc2Cl)C2CCCC2)CCO1 (centres undefined) | -5.65%
CCN(CCO)Cc1ccc(Br)c2cccnc12 | 1.95%
Cc1cc2nc(C(C)C)cc(N[C@H](C(N)=O)C(C)C)n2n1 | -1.66%
Cc1ccc(-n2c(O)cc(C)c(C#N)c2=O)c(C)c1 | 7.75%

SMILES | cytotoxicity at 10 µM
COC(=O)N1CC[C@@]2(O)CCCC[C@H]2[C@@H]1c1ccc2c(c1)OCO2 | 2.91%
CSCc1cc(F)ccc1CNCc1ccncc1 | -7.53%
CN(Cc1nccn1C)c1nccc(N2CCCC(O)C2)n1 (centres undefined) | -8.29%
COc1ccc(NC(=O)C2CC(=O)n3cnnc3S2)cc1 (centres undefined) | 1.64%
CS(=O)(=O)c1ccc(O[C@H]2COCCN(C(=O)c3ccno3)C2)cc1 | 0.0962%
Cc1ccc(N2CCC3(CCN(C(=O)c4ccsc4)CC3)CC2)nn1 | 2.19%
Cn1cc(-c2nc(C3CCN(S(C)(=O)=O)CC3)cc3c2ncn3C)cn1 | 1.39%
CC(=O)N1CCO[C@@H]2CN(C(=O)NCc3cccnc3)CC[C@@H]2C1 | 7.34%
Cc1cccc(N2CC3(CCN(S(=O)(=O)c4ccccc4)C3)CC2=O)c1 (centres undefined) | 11%
Cc1noc([C@@]23CCO[C@@H]2CCN(S(=O)(=O)c2cccnc2)C3)n1 | -103%
Cc1nnc(SCCCNC(=O)Cc2ccc3c(c2)OCO3)s1 | 7.75%
Cc1ccc(C(=O)NS(=O)(=O)c2cc(Br)ccc2C)c(=O)[nH]1 | -2.27%
CN(Cc1cccnc1)C[C@@H]1OC[C@H]2CN(Cc3ccco3)CC[C@H]21 | -147%
COCC1CN(Cc2cccnc2)Cc2nnn(CC3CC3)c21 (centres undefined) | -0.0925%
Cn1nc(Cn2ccnc2)c2c1CN(Cc1ccoc1)C2 | 0.319%
COCc1cc(CN(C)C(C(=O)O)c2cc(C)c(OC)c(C)c2)n[nH]1 (centres undefined) | 1.07%
CN1C(=O)C2(CC(=O)Nc3c2cnn3C(C)(C)C)c2c(Cl)cccc21 (centres undefined) | 3.41%
CCc1cc(CNC(=O)Nc2cc(F)ccc2N2CCCCC2)on1 | -18.9%
CCn1ncc2c1C(COC)CN(Cc1ccc(C)o1)C2 (centres undefined) | 5.41%
COc1ccccc1C(C)N1CCN(S(=O)(=O)N(C)C)CC1 (centres undefined) | -8.8%
O=C(CCC(=O)N1CCc2ccccc2C1)c1cccs1 | -61.8%
